In ChEMBL document CHEMBL4017549, “Structural Basis of Inhibition of ERα-Coactivator Interaction by High-Affinity N-Terminus Isoaspartic Acid Tethered Helical Peptides” (J Med Chem, 2017):
Calls of active or inactive are those of the source. No cut-off for these calls is given here.

Key:
Estrogen receptor = molecular target: T1, Estrogen receptor (Homo sapiens, UniProt P03372); assay: Binding affinity to recombinant human GFP-fused ERalpha LBD (301 to 553 residues) expressed in Escherichia coli BL21(DE3) after 40 mins in presence of 17beta-estradiol by fluorescence polarization assay
T1 sequence (P03372 whole entry): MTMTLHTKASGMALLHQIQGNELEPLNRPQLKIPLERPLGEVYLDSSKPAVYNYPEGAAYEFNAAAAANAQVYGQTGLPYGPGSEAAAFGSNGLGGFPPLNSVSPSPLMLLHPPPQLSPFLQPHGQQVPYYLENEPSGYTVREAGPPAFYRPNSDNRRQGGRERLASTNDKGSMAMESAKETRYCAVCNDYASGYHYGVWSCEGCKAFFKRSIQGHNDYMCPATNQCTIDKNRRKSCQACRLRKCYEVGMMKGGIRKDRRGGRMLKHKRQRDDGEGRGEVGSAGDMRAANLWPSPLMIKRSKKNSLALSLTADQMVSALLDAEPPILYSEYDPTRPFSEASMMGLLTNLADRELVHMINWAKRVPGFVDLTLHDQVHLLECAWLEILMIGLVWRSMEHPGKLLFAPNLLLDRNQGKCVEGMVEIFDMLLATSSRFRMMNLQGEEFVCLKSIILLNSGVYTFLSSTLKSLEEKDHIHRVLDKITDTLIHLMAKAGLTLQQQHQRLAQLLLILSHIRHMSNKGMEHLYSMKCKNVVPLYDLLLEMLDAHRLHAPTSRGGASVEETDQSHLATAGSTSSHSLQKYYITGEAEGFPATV

Estrogen receptor beta = Estrogen receptor beta (Homo sapiens, UniProt Q92731); assay: Binding affinity to recombinant human GFP-fused ERbeta LBD (259 to 498 residues) expressed in Escherichia coli BL21(DE3) after 40 mins in presence of 17beta-estradiol by fluorescence polarization assay
Method in brief: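 FITC-labelled peptide at 10 nM final, titrated with increasing purified LBD (ERβ LBD carrying C334S, C369S, C481S) in 20 mM Tris-HCl pH 8.0, 150 mM NaCl, 5% glycerol, 1 mM TCEP with 10 μM 17β-estradiol. Incubated 40 min in the dark, polarization read at 298 K (ex 480/em 535 nm). KD from nonlinear regression of polarization versus protein concentration.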

Vitamin D3 receptor = molecular target: T2, Vitamin D3 receptor (Homo sapiens, UniProt P11473); assay: Binding affinity to recombinant human GST-tagged VDR LBD (156 to 453 residues) expressed in Echerichia coli BL21 star (DE3) after 40 mins in presence of vitamin D3 by fluorescence polarization assay
T2 sequence (P11473 whole entry): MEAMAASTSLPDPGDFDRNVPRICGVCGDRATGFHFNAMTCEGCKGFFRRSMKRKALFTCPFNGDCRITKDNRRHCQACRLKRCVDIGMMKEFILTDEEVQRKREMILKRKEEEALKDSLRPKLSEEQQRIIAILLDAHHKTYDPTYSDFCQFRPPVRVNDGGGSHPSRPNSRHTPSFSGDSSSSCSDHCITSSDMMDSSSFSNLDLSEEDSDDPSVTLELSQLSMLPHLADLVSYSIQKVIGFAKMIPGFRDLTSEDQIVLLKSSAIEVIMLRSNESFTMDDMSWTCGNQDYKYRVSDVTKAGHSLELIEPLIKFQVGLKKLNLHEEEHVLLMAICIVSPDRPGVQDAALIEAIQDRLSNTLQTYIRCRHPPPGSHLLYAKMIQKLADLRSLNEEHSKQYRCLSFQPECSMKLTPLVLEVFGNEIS
Method in brief: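 GST-VDR LBD titrated into 10 nM final FITC-labelled peptide in 20 mM Tris-HCl pH 8.0, 150 mM NaCl, 5% glycerol, 1 mM TCEP containing 10 μM vitamin D3. 40 min dark incubation, polarization at 298 K (ex 480/em 535 nm). KD by nonlinear regression.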

Homo sapiens [1] = organism: Homo sapiens; assay: Selectivity ratio of Kd for recombinant human ERbeta LBD (259 to 498 residues) to Kd for recombinant human ERalpha LBD (301 to 553 residues)
Method in brief: (§1)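 Ratio of KD values, each from fluorescence polarization of 10 nM FITC-peptide titrated with the respective LBD after 40 min in the dark at 298 K, with the matching ligand in buffer (10 μM 17β-estradiol, progesterone or vitamin D3).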

Homo sapiens [2] = organism: Homo sapiens; assay: Selectivity ratio of Kd for recombinant human GST-tagged PGR LBD ([…] residues) to Kd for recombinant human ERalpha LBD (301 to 553 residues); method in brief: as §1
Homo sapiens [3] = organism: Homo sapiens; assay: Selectivity ratio of Kd for recombinant human GST-tagged VDR LBD (156 to 453 residues) to Kd for recombinant human ERalpha LBD (301 to 553 residues); method in brief: as §1
[4] = Drug uptake in human MCF7 cells assessed per million cells at 5 uM after 3 hrs by FACS analysis; format: ADME, cell-based; details: mcf7, 3 h
Method in brief: (§2)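 Adherent cells seeded overnight, then exposed to 5 μM FITC-labelled peptide or DMSO in FBS-free medium, 3 h, 37 °C. After PBS washes (three), about 10000 cells per sample analysed by flow cytometry; mean cellular fluorescence intensity calculated. More than two independent experiments, SEM.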

[5] = Drug uptake in human U2OS cells assessed per million cells at 5 uM after 3 hrs by FACS analysis; format: ADME, cell-based; method in brief: as §2
[6] = molecular target: T3, Estrogen receptor (Homo sapiens) (UniProt P03372); assay: Binding affinity to recombinant human GFP-fused ERalpha LBD (301 to 553 residues) expressed in Escherichia coli BL21(DE3) in presence of ERalpha inhibitor 4-hydroxytamoxifen by ITC
T3 sequence (whole entry): T1 sequence (P03372 whole entry)
Method in brief: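 ITC at 25 °C. 50 μM peptide injected in 2 μL steps into 5 μM ERα LBD in 50 mM Tris pH 8.0, 150 mM NaCl, 1 mM TCEP containing 0.1 mM 4-hydroxytamoxifen instead of estradiol. Isotherm fitted.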

[7] = molecular target: T3, Estrogen receptor (Homo sapiens); assay: Binding affinity to recombinant human GFP-fused ERalpha LBD (301 to 553 residues) expressed in Escherichia coli BL21(DE3) in presence of 17beta-estradiol by ITC
Method in brief: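 ITC at 25 °C. 2 μL injections of 50 μM peptide into 5 μM ERα LBD in 50 mM Tris pH 8.0, 150 mM NaCl, 1 mM TCEP, 0.1 mM 17β-estradiol. Binding isotherm fitted for affinity.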

[8] = Drug uptake in human MCF7 cells at 5 uM after 3 hrs in presence of 10 nM E2 by DAPI-staining based confocal laser scanning microscopic analysis; details: mcf7, 3 h
[9] = Drug uptake in human MCF7 cell nucleus at 5 uM after 3 hrs in presence of 10 nM E2 by DAPI-staining based confocal laser scanning microscopic analysis

Chain of Estrogen receptor beta (Q92731 whole entry, the tested form may be a part): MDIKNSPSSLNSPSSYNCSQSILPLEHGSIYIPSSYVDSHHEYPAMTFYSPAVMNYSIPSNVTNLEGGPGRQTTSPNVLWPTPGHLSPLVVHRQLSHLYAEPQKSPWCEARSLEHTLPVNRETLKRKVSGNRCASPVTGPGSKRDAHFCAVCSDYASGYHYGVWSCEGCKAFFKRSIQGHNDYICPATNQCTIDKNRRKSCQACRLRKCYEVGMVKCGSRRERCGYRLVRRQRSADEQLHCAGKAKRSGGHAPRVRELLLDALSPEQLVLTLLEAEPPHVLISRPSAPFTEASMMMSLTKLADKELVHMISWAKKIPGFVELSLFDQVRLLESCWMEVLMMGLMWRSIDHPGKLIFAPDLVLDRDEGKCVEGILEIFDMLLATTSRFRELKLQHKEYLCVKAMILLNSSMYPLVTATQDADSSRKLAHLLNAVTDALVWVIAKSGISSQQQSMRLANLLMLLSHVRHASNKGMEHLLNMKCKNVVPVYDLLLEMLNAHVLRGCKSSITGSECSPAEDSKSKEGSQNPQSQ

CC[C@H](C)[C@@H]1NC(=O)C[C@H](NC(=O)[C@H](CCCNC(=N)N)NC(=O)CCNC(=S)Nc2ccc3c(c2)C(=O)OC32c3ccc(O)cc3Oc3cc(O)ccc32)C(=O)NCC(C(=O)N[C@@H](CCCNC(=N)N)C(=O)NC(CC(C)(C)C)C(=O)NC(CC(C)(C)C)C(=O)N[C@@H](CCC(N)=O)C(N)=O)NC(=O)C(CC(C)(C)C)NC1=O (some centres not stated)
Kd (Estrogen receptor): 67 nM | Kd (Estrogen receptor beta): 297 nM | Kd (Vitamin D3 receptor): > 2000 nM | Selectivity ratio (Homo sapiens [1]): 4.4 | Selectivity ratio (Homo sapiens [2]): 3.7 | Selectivity ratio (Homo sapiens [3]): > 30 | Drug uptake [4]: Active | Drug uptake [5]: Active | Activity [6]: inactive | Activity [7]: Active | Drug uptake [8]: Active | Drug uptake [9]: Active
